Data on three compounds can be found in ChEMBL document CHEMBL1128396, “Synthesis and biological evaluation of a series of new parenteral optically active 3-[[(N-alkylpyridinium-4'-yl)thio]methyl]-2-oxaisocephems” (1995).

In brackets after ≈: the same amount, converted by molar mass.

Type in all cases: functional
One assay deals with Escherichia coli. The experiment in a line: Antibacterial activity was determined against Escherichia coli NIHJ JC-2 (Gram-negative). The method, boiled down: (§1)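 2-fold agar dilution on Müller-Hinton agar. Overnight broth cultures were diluted to about 10^6 CFU/mL, and 10^4 CFU/spot was applied to plates with graded drug concentrations. Plates were incubated 18 h at 37 °C.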

For assay [1], the system named is Enterococcus faecalis. Description: Antibacterial activity was determined against Enterococcus faecalis ATCC 21212 (Gram-positive). The method in brief:
as §1

In another assay the test system is Klebsiella pneumoniae. The experiment in a line: Antibacterial activity was determined against Klebsiella pneumoniae NCTC 9632 (Gram-negative). The method, boiled down: as §1
Assay [2] deals with Mus musculus. The experiment in a line: Antibacterial activity was determined against MRSA 5038 at a challenge dose of 1.00*10e7 (cells/mouse) administered subcutaneously. As to conditions: sc. The method in brief:
(§2)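 Cultures were grown overnight at 37 °C in tryptic soy broth (S. aureus, MRSA, E. faecalis) or Müller-Hinton broth (E. coli, S. pneumoniae). Graded doses were given subcutaneously 1 h post-infection. ED50 was calculated by probit from day-7 survival, with 95% confidence limits.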

Assay [3] concerns Mus musculus. The experiment in a line: Antibacterial activity was determined against MRSA 5129 at a challenge dose of 1.38*10e8 (cells/mouse) administered subcutaneously. As to conditions: sc. The method in brief: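 Male ICR mice (~20 g, 10 per dose group) were challenged intraperitoneally with 0.5 mL of about 10-100 times the LD50. Inoculum was an overnight 37 °C tryptic soy broth culture suspended in fresh broth with 5% gastric mucin. Various subcutaneous doses were given 1 h post-infection. Survivors were counted on day 7, and ED50 with 95% confidence limits was derived by probit.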

Assay [4] has as its system Mus musculus. Description: Antibacterial activity was determined against Staphylococcus aureus Smith at a challenge dose of 1.32*10e7 (cells/mouse) (sc) administered. The method, boiled down: as §2
Assay [5] concerns Mus musculus. The experiment in a line: Antibacterial activity was determined against Escherichia coli 29 at a challenge dose of 1.35*10e6 (cells/mouse) administered subcutaneously. As to conditions: sc. The method, boiled down: as §2
For a further assay, the system named is Pseudomonas aeruginosa. Description: Antibacterial activity was determined against Pseudomonas aeruginosa ATCC 10145 (Gram-negative). The method in brief:
as §1

In assay [6] the test system is Staphylococcus aureus. Description: Antibacterial activity was determined against Methicillin-resistant Staphylococcus aureus (MRSA) 5038 (Gram-positive).
Assay [7] relates to Staphylococcus aureus. Description: Antibacterial activity was determined against Staphylococcus aureus FDA 209P (Gram-positive). The method, boiled down:
as §1

For assay [8], the system named is Staphylococcus aureus. The experiment in a line: […] was determined against MRSA 5129.
In the next assay the test system is Serratia marcescens. The experiment in a line: Antibacterial activity was determined against Serratia marcescens ATCC 12648 (Gram-negative). The method, boiled down:
as §1

Assay [9] deals with Staphylococcus epidermidis. The experiment in a line: Antibacterial activity was determined against Staphylococcus epidermidis ATCC 12228 (Gram-positive). The method in brief: as §1
For assay [10], the system named is Enterococcus faecalis. The experiment in a line: In vitro antibacterial activity against clinical isolates Enterococcus faecalis was determined. The method in brief:
as §1

The subject of assay [11] is Mus musculus. The experiment in a line: Antibacterial activity was determined against MRSA 5120 at a challenge dose of 7.6*10e7 (cells/mouse) administered subcutaneously. As to conditions: sc. The method in brief: as §2
In assay [12] the test system is Mus musculus. The experiment in a line: Antibacterial activity was determined against Staphylococcus aureus Smith at a challenge dose of 1.32*10e7 (cells/mouse) administered subcutaneously (value in parentheses indicates 95% CL). As to conditions: sc. The method in brief:
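Cultures were grown overnight at 37 °C in tryptic soy broth (S. aureus, MRSA, E. faecalis) or Müller-Hinton broth (E. coli, S. pneumoniae). Graded doses were given subcutaneously 1 h post-infection.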

Assay [13] relates to Mus musculus. The experiment in a line: Antibacterial activity was determined against Enterococcus faecalis C 0063 at a challenge dose of 7.00*10e7 (cells/mouse) administered subcutaneously. The conditions noted are these: sc. The method, boiled down:
as §2

Assay [14] relates to Staphylococcus aureus. The experiment in a line: In vitro antibacterial activity against clinical isolates methicillin-resistant Staphylococcus aureus was determined. The method, boiled down: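 2-fold agar dilution on Müller-Hinton agar. Overnight broth cultures were diluted to about 10^6 CFU/mL, and 10^4 CFU/spot was applied to plates with graded drug concentrations.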

The subject of assay [15] is Staphylococcus aureus. Description: […] was determined against MRSA 5120.
In another assay the test system is Streptococcus pneumoniae. Description: In vitro antibacterial activity against clinical isolates Ampicillin-insensitive Streptococcus pneumoniae was determined. The method, boiled down: as §1
Assay [16] deals with Mus musculus. The experiment in a line: Antibacterial activity was determined against Staphylococcus aureus Smith at a challenge dose of 1.32*10e7 (cells/mouse) administered subcutaneously. The conditions noted are these: sc. The method, boiled down: as §2

Consider `C[n+]1ccc(SCC2=C(C(=O)O)N3C(=O)[C@@H](NC(=O)/C(=N\OC4CCCC4)c4csc(N)n4)[C@H]3CO2)cc1.O=S(=O)([O-])O`, for which the MIC with Escherichia coli was found to be 0.39 µg/mL; in the assay with Enterococcus faecalis [1], 1.56 µg/mL; against Klebsiella pneumoniae, 0.2 µg/mL; with Pseudomonas aeruginosa it was 6.25 µg/mL; in the assay with Staphylococcus aureus [6] it was 3.13 µg/mL; in the assay on Staphylococcus aureus [7], 0.05 µg/mL. Also, the MIC against Staphylococcus aureus [8] turned out to be 6.25 µg/mL; in the assay with Serratia marcescens, 1.56 µg/mL; in assay [9], 0.05 µg/mL. In addition, the ED50 was determined as 3.4 mg/kg in the assay with Mus musculus [2], 3.91 mg/kg in the assay on Mus musculus [3], 0.08 mg/kg in the assay on Mus musculus [4] and 0.09 mg/kg with Mus musculus [5].
Regarding `CO/N=C(\C(=O)N[C@@H]1C(=O)N2C(C(=O)[O-])=C(C[n+]3cccc4c3CCC4)CS[C@H]12)c1csc(N)n1` [CEFPIROME], the MIC against Escherichia coli was determined as 0.05 µg/mL (≈ 0.0972 µM); against Enterococcus faecalis [1], 25 µg/mL (≈ 48.6 µM); in the assay on Klebsiella pneumoniae it was 0.05 µg/mL (≈ 0.0972 µM); against Pseudomonas aeruginosa it was 6.25 µg/mL (≈ 12.1 µM); against Staphylococcus aureus [6] it was 100 µg/mL (≈ 194 µM); against Staphylococcus aureus [7] it was 0.39 µg/mL (≈ 0.758 µM). Further, the MIC against Staphylococcus aureus [15] is 50 µg/mL (≈ 97.2 µM); against Serratia marcescens, 0.2 µg/mL (≈ 0.389 µM); in [9], 0.39 µg/mL (≈ 0.758 µM). Moreover, the MIC50 against Enterococcus faecalis [10] amounted to 50 µg/mL (≈ 97.2 µM); in the assay with Staphylococcus aureus [14] it was 50 µg/mL (≈ 97.2 µM); with Streptococcus pneumoniae, 0.39 µg/mL (≈ 0.758 µM). The MIC80 turned out to be 100 µg/mL (≈ 194 µM) against Enterococcus faecalis [10], 100 µg/mL (≈ 194 µM) against Staphylococcus aureus [14] and 0.78 µg/mL (≈ 1.52 µM) in the assay on Streptococcus pneumoniae. For the same compound, the MIC90 against Enterococcus faecalis [10] was determined as 100 µg/mL (≈ 194 µM); against Staphylococcus aureus [14] it was 100 µg/mL (≈ 194 µM); in the assay with Streptococcus pneumoniae, 0.78 µg/mL (≈ 1.52 µM). The median effective dose (ED50) with Mus musculus [11] was 27.7 mg/kg; with Mus musculus [12] it was 1.72 mg/kg; in the assay with Mus musculus [5], 0.64 mg/kg; in the assay with Mus musculus [13], over 100 mg/kg.
In the case of `CN[C@H](CC(C)C)C(=O)N[C@H]1C(=O)N[C@@H](CC(N)=O)C(=O)N[C@H]2C(=O)N[C@H]3C(=O)N[C@H](C(=O)N[C@H](C(=O)O)c4cc(O)cc(O)c4-c4cc3ccc4O)[C@H](O)c3ccc(c(Cl)c3)Oc3cc2cc(c3O[C@@H]2O[C@H](CO)[C@@H](O)[C@H](O)[C@H]2O[C@H]2C[C@](C)(N)[C@H](O)[C@H](C)O2)Oc2ccc(cc2Cl)[C@H]1O` [VANCOMYCIN], the minimal inhibitory concentration (MIC) with Escherichia coli is over 100 µg/mL; in the assay on Enterococcus faecalis [1], 0.78 µg/mL (≈ 0.538 µM); with Klebsiella pneumoniae it was over 100 µg/mL; against Pseudomonas aeruginosa, over 100 µg/mL; with Staphylococcus aureus [6], 0.78 µg/mL (≈ 0.538 µM); in the assay with Staphylococcus aureus [7], 0.78 µg/mL (≈ 0.538 µM). Further, the minimal inhibitory concentration (MIC) was 0.78 µg/mL (≈ 0.538 µM) against Staphylococcus aureus [15], 0.78 µg/mL (≈ 0.538 µM) in the assay on Staphylococcus aureus [8], over 100 µg/mL with Serratia marcescens and 3.13 µg/mL (≈ 2.16 µM) in assay [9]. The ED50 in the assay with Mus musculus [2] came out at 2.7 mg/kg; in the assay on Mus musculus [11], 11.5 mg/kg; in the assay on Mus musculus [3], 18.7 mg/kg; with Mus musculus [16], 3.74 mg/kg. For the same compound, the MIC50 against Staphylococcus aureus [14] is 1.56 µg/mL (≈ 1.08 µM). The same compound returned an MIC80 in the assay with Staphylococcus aureus [14] of 1.56 µg/mL (≈ 1.08 µM). The MIC90 against Staphylococcus aureus [14] was 1.56 µg/mL (≈ 1.08 µM).

What is called MIC is the lowest concentration found to suppress growth. By ED50 is commonly meant the midpoint of the dose-response relation. The MIC50 is the lowest concentration that inhibits either 50% of growth or 50% of the strains tested, depending on the study. High values mean lower susceptibility, low ones higher susceptibility. The MIC80 is an inhibitory concentration at the 80% level, which refers to growth in some studies and to a panel of isolates in others. Lower therefore signals greater potency. As a reminder, the MIC90 is the lowest concentration that inhibits either 90% of growth or 90% of the strains tested, depending on the study.
